Assay outcomes (PubChem BioAssay)
This is a sample that favours compounds with a hit; in the whole collection about 4.5% have one here.
AHR act – activates the human aryl hydrocarbon receptor; activation, % at 5 µM; hit rate 2.5% among 320,000; AID 2796; AHR-responsive luciferase reporter cells, luminescence; P35869; in the data active = activation above about 47%
APP 5'UTR act – activates APP 5'UTR luciferase reporter; AID 1276; SH-SY5Y APP 5'UTR luciferase reporter, luminescence; zero percent = DMSO vehicle wells; activation, % at 2 µM; hit rate 1% among 190,000;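 active = activation above a set limit, based on mean plus 3 SD of controls, cut at about 140% in these data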
PERK inhibitor – blocks human PERK kinase. inhibition, % at 5.6 µM. Q9NZJ5. CHO PERK-DD fusion, SEAP luminescence translation reporter. AID 1416. hit rate 0.17% among 220,000;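 active = inhibition above the mean inhibition of all tested compounds plus 3 SD, set separately per screening campaign, cut at about 2.9% in these data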;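 also: PERK kinase domain activated by AP20187 dimerizer at 100 nM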
STAT1 activator – increases IFN-gamma driven STAT1 reporter signal; AID 932; NIH 3T3 STAT1-luciferase reporter, luminescence; 100% = IFN-gamma alone, no compound; hit rate 2.6% among 200,000; activation (% of control), % at 5.5 µM;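 active = activation above the screen-wide mean activation plus 3 SD, cut at about 130% in these data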
NF-kB expr up – NF-kB expression increase, human neuronal cells; NF-kB reporter expression; hits give high values; fold change at 12.5 µM; hit rate 1.6% among 190,000; AID 1239; in the data active = fold change above about 3.3
MDM2 E3 inh – blocks human Mdm2 ubiquitin ligase activity. signal enhancement, % at 5 µM. hit rate 0.11% among 210,000. Q00987. cell-based MDM2 ubiquitination luciferase reporter, 2 h; 0 = plate control, 100 = twice control, blank-subtracted. AID 1230;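 active = signal enhancement of 30% or more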;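 also: luminescence tracks abundance of the self-degrading MDM2-luciferase fusion protein; higher signal means inhibition of MDM2 E3 ligase activity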
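Test system: mammalian cells stably expressing self-ubiquitinating, self-degrading MDM2 E3–luciferase fusion; Amount: 2000 cells in each well; Medium: DMEM; Schedule: 4 h settle plus 2 h compound, 37 °C; Technique: SteadyLite luciferase luminescence after 15 min room-temperature reagent incubation; Benchmarks: plate control and blank wells.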
STAT1 activ conf – STAT1 activation, confirmation assay | hit rate 97% among 1,200 | NIH 3T3 STAT1-luciferase reporter, IFN-gamma potentiation, luminescence; 100% = IFN-gamma EC80 alone, no compound | AID 1262 | shares compounds with STAT1 activator | activation (% of control), % at 5.7 µM;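 active = activation above a set limit carried over from the earlier primary STAT1 screen, cut at about 140% in these data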
NFkB act – counter-screen for STAT1 activators: NF-kappaB activation | shares compounds with STAT1 activator | HEK293T NF-kB luciferase reporter, TNF-alpha stimulated, luminescence; 100% = TNF-alpha with vehicle only | activation (% of control), % at 5.7 µM | hit rate 43% among 1,200;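 active = activation above the mean of solvent-only control wells plus 3 SD, set per campaign, cut at about 130% in these data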;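 also: TNF-alpha given at a submaximal dose yielding about 80% of full reporter signal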
STAT3 act 2 – counter-screen for STAT1 activators: human STAT3 activation. shares compounds with STAT1 activator. U3A cells STAT3-luciferase reporter, IL-6, luminescence; cells lack STAT1; 100 = IL-6 alone, no compound effect. activation (% of control), % at 5.7 µM. hit rate 46% among 1,200. AID 1316;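 active = activation above the solvent-only control well mean plus 3 SD, set per plate batch, cut at about 110% in these data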;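 also: higher means more STAT3 reporter activation so hits are non-selective activators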
Each line names hits and unclear results; the compound was inactive in the other large screens (follow-up assays come after a bar, where shown).

CCc1nn(C(C)C(=O)N(C)Cc2ccccc2)c(=O)c2cc3occc3n12 (stereo unspecified)	none (no result: APP 5'UTR act, PERK inhibitor, STAT1 activator, NF-kB expr up, MDM2 E3 inh)
COc1ccc(C2=NS(=O)(=O)N(C)C(C(=O)N3CCC(C(N)=O)CC3)=C2)cc1	none (no result: APP 5'UTR act, PERK inhibitor, STAT1 activator, NF-kB expr up, MDM2 E3 inh)
N/C(=N\OC(=O)c1ccc2c(c1)OCO2)c1cccc(Br)c1	STAT1 activator 162 | STAT1 activ conf 178 | NFkB act inactive | STAT3 act 2 111
CCOC(=O)c1sc(N)c(C(=O)Nc2ccccc2OC)c1C	none
CCOCCCNC1=C(Cl)C(=O)c2ccccc2C1=O	none (no result: APP 5'UTR act, STAT1 activator, NF-kB expr up)
Cc1ccc(C(=O)Nc2nc3c(s2)CCCC3)o1	APP 5'UTR act 166, STAT1 activator 155, NF-kB expr up 7.3 | STAT1 activ conf 209 | NFkB act inactive | STAT3 act 2 inactive
O=C(/C=C/Nc1ccc(F)cc1)c1ccc(Br)cc1	STAT1 activator 172.3 (no result: NF-kB expr up, MDM2 E3 inh) | STAT1 activ conf 218.1 | NFkB act inactive | STAT3 act 2 inactive
Cn1nccc1C(=O)Nc1ccc2c(c1)OCCO2	none
Cc1cc(C(=O)CN2C(=O)NC(CC(C)C)C2=O)c(C)n1-c1ccccc1F (stereo unspecified)	STAT1 activator 153 | STAT1 activ conf 183 | NFkB act 135 | STAT3 act 2 131
Fc1ccccc1CSc1nnc(-c2cccnc2)o1	STAT1 activator 161, NF-kB expr up 3.5 | STAT1 activ conf 147 | NFkB act inactive | STAT3 act 2 inactive
COc1ccc2c(c1)CC/C2=N\OC(=O)c1ccccc1C	APP 5'UTR act 153, STAT1 activator 159, NF-kB expr up 5.9 | STAT1 activ conf 182 | NFkB act 134 | STAT3 act 2 inactive
Cc1ccc(NC(=S)NC(=O)c2ccc(Br)o2)c(C)c1	STAT1 activator 152.1 | STAT1 activ conf 164.5 | NFkB act inactive | STAT3 act 2 inactive
CN1C2C=C3C(C#N)=C(N)C(C#N)(C#N)[C@@H](c4ccc(Cl)cc4)[C@@H]3C1CC2 (stereo partly specified)	none
C=CCc1c(C)nc(C)nc1N/N=C/c1ccccc1O	none
c1ccc(CSc2ccc(-c3cccs3)nn2)cc1	STAT1 activator 165, NF-kB expr up 4.8 | STAT1 activ conf 184 | NFkB act 134 | STAT3 act 2 inactive
C/C(=N\OC(=O)c1ccccc1)c1cc(-c2ccc(Cl)cc2)no1	none
O=C(NC(=S)Nc1cc([N+](=O)[O-])ccc1O)C1CC1	none (no result: APP 5'UTR act, PERK inhibitor, STAT1 activator, NF-kB expr up, MDM2 E3 inh)
O=C(c1ccccc1)c1cnc(Nc2ccccc2Cl)s1	APP 5'UTR act 173.7, STAT1 activator 162.1, NF-kB expr up 7.31 | STAT1 activ conf 213.8 | NFkB act 134.6 | STAT3 act 2 113.1
C=CCN1C(=O)/C(=C/c2ccc(OC(C)=O)c(OCC)c2[N+](=O)[O-])SC1=S	none (no result: AHR act)
CC1Cc2ccccc2N1C(=O)/C=C/c1cccc(F)c1 (stereo unspecified)	APP 5'UTR act 189, STAT1 activator 158, NF-kB expr up 6.3 | STAT1 activ conf 202 | NFkB act 141 | STAT3 act 2 inactive
Cc1nc(Nc2ccccc2)sc1-c1ccccc1	AHR act 72, APP 5'UTR act 187, STAT1 activator 193, NF-kB expr up 8.8 | STAT1 activ conf 242 | NFkB act inactive | STAT3 act 2 inactive
CCN1C(=O)/C(=C\c2ccc(-c3cccc(C(=O)OC)c3)o2)SC1=Nc1ccc(C(=O)O)cc1	none (no result: APP 5'UTR act, PERK inhibitor, STAT1 activator, NF-kB expr up, MDM2 E3 inh)
O=C1c2cccc3cccc(c23)C(=O)N1c1ccccc1Cl	none (no result: APP 5'UTR act, PERK inhibitor, STAT1 activator, NF-kB expr up, MDM2 E3 inh)
CCN1CCN(C(=O)c2cc3cc4cc(OC)ccc4nc3s2)CC1	none
CCc1ccc(NC(=O)N2CCC(c3ccccc3)C2)cc1 (stereo unspecified)	APP 5'UTR act 164.0, STAT1 activator 161.0, NF-kB expr up 4.32 (no result: MDM2 E3 inh) | STAT1 activ conf 182.4 | NFkB act inactive | STAT3 act 2 inactive
